According to ChEMBL document CHEMBL1129338, “Inhibitors of acyl-CoA:cholesterol O-acyltransferase. synthesis and pharmacological activity of (+/-)-2-dodecyl-alpha-phenyl-N-(2,4,6-trimethoxyphenyl)-2H-tetrazole-5- acetamide and structurally related tetrazole amide derivatives” (J Med Chem, 1996):
pIC50: −log10 of the molar value.

Assays:
[1] = target: T1, Sterol O-acyltransferase 1 (Mus musculus) (UniProt Q61263); assay: In vitro inhibitory activity against acyl coenzyme A:cholesterol acyltransferase 1 in cell culture assay using murine IC-21 macrophages at 0.1 uM
T1 sequence (whole entry): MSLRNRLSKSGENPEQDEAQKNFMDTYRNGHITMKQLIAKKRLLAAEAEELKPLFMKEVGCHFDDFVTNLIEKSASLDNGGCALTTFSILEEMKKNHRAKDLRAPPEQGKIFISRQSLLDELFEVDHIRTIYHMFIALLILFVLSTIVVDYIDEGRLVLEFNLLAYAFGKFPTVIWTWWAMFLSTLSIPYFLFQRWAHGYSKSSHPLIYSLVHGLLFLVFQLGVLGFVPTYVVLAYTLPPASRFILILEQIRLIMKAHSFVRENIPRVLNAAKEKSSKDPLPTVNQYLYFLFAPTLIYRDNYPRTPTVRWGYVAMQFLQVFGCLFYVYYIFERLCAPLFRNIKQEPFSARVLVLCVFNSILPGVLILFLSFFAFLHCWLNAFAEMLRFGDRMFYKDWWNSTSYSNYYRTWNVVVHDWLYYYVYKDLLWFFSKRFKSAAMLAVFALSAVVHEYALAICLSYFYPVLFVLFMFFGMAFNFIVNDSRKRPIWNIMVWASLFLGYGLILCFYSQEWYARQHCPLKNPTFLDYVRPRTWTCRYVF
In short: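 IC-21 mouse macrophages were preincubated 16 h in serum-free DMEM with 20 µM albumin and phosphatidylserine/cholesterol vesicles. The vesicles were sonicated in 150 mM NaCl, 5 mM MOPS, 1 mM EDTA, pH 7.4, and filter-sterilized. Medium was then replaced with serum-free DMEM containing the compound in DMSO at 0.1 µM. Percent inhibition was read, with cell protein measured by the Lowry method.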

[2] = target: T2, Sterol O-acyltransferase 1 (Rattus norvegicus, UniProt O70536); assay: In vitro inhibitory activity against acyl coenzyme A:cholesterol acyltransferase 1 of liver microsomes isolated from cholesterol-fed rats.
T2 sequence (O70536 whole entry): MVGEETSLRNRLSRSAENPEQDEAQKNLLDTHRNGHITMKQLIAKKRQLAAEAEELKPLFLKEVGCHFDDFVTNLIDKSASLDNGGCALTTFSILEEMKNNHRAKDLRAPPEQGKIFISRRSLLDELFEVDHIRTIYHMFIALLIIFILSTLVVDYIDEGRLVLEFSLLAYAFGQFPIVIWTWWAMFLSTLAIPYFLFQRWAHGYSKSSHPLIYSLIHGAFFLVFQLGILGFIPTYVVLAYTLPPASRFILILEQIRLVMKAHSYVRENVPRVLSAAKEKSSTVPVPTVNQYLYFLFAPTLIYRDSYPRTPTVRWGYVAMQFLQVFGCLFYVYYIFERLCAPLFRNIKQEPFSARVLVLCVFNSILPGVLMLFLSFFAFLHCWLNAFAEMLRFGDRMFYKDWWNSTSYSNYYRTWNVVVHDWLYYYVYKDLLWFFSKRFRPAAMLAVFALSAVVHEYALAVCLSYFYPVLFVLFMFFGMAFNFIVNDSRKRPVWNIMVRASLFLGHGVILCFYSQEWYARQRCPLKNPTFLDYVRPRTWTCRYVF
In short: (§1)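 ACAT inhibition was measured in hepatic microsomes isolated from cholesterol-fed rats. Each determination was run in triplicate, and IC50 was reported.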

Rattus norvegicus [3] = assay: Percent change in total cholesterol (TC) in cholic acid (0.5%) - cholesterol (1.5% - peanut oil (5.5%) - fed rats at a dose 30 mg/kg; type: functional
Rattus norvegicus [4] = assay: Percent change in High Density Lipoproteins (HDL) in Chronic Cholesterol -Fed rat model at a dose 30 mg/kg; type: functional
In short: (§2)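 Rats ate a high-fat, high-cholesterol diet for 14 days. During the second week they received the test compound daily by gavage at 30 mg/kg, in a carboxymethylcellulose/Tween-20 aqueous vehicle. Plasma lipids (total cholesterol, HDL-C, non-HDL-C) were read as percent change.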

Oryctolagus cuniculus [5] = assay: Oral bioactivity expressed as %inhibition after 4 hours of drug administration (dose 25 mg/kg) in rabbit bioassay; type: functional
In short: (§3)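 Plasma was taken before dosing and at 1, 2 and 4 h. Plasma (0.2 mL) was hexane-extracted, dried and redissolved in chloroform/methanol 2:1. It was then tested for ACAT inhibition in the liver microsomal assay alongside spiked standards and a 2.5 µM CI-976 reference.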

Rattus norvegicus [6] = assay: Percent change in total cholesterol (TC) in cholic acid (0.5%)-, cholesterol (1.5%) -, and peanut oil (5.5%)- fed rats at a dose 30 mg/kg.; type: functional
Rattus norvegicus [7] = assay: In vitro percent decrease in cholesterol activity at 30 mg/kg in acute rat screen; type: functional; settings: in the assay text read “In vivo” for “In vitro”
In short: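 Rats received a single gavage dose of 30 mg/kg, suspended in carboxymethylcellulose/Tween-20 in water, followed by one high-fat, high-cholesterol meal. The read-out was inhibition of the overnight rise in plasma total cholesterol, as percent change.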

Oryctolagus cuniculus [8] = assay: % change in total cholesterol(TC) versus (T0)- at which drug intervention begins at a dose of 5 mg/kg in chronic cholesterol-fed rabbit model; type: functional
In short: (§4)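 Male New Zealand rabbits (1-1.5 kg) were meal-fed 50 g/day of chow with 0.5% cholesterol, 3% coconut oil and 3% peanut oil. After 1 week, compound was added to the diet for 2 weeks at 5 or 25 mg/kg. Plasma total cholesterol came from cardiac blood of fasted animals after nitrogen asphyxiation. It was compared with cholesterol-fed progression controls or with T0, the start of drug intervention, when plasma cholesterol was taken 24 h after the drug meal.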

Oryctolagus cuniculus [9] = assay: % change in total cholesterol(TC) versus progression control (PC) with out drug intervention in chronic cholesterol-fed rabbit model at a dose of 25 mg/kg; type: functional; in short: as §4
Oryctolagus cuniculus [10] = assay: % change in total cholesterol(TC) versus progression control (PC) with out drug intervention in chronic cholesterol-fed rabbit model at a dose of 5 mg/kg; type: functional; in short: as §4
Oryctolagus cuniculus [11] = assay: Percent change in total cholesterol(TC) versus (T0)- at which drug intervention begins at a dose of 25 mg/kg in the chronic cholesterol-fed rabbit model; type: functional; in short: as §4
Rattus norvegicus [12] = assay: Change in total cholesterol in Chronic Cholesterol-Fed rat model at dose 30 mg/kg; type: functional; in short: as §2
Rattus norvegicus [13] = assay: Percent change in non High Density Lipoproteins (HDL) in Chronic Cholesterol -Fed rat model at a dose 30 mg/kg
Oryctolagus cuniculus [14] = assay: Oral bioactivity expressed as %inhibition after 4 hours of drug administration (dose 50 mg/kg) in rabbit bioassay; type: functional; in short: as §3
Oryctolagus cuniculus [15] = assay: Dose response in cholesterol fed rabbit after oral administration; type: functional
In short: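 Cholesterol-fed rabbit model with oral dosing across a dose series, 8 animals per dose. Plasma cholesterol reduction was averaged at each dose. ED50, the dose lowering plasma total cholesterol 50%, was calculated from these mean responses with the median-effect equation.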

Oryctolagus cuniculus [16] = assay: Change in total cholesterol(TC) versus progression control (PC) with out drug intervention in chronic cholesterol-fed rabbit model at a dose of 5 mg/kg; type: functional; in short: as §4
Rattus norvegicus [17] = assay: Effective dose to lower nonHDL-C in a cholesterol fed rat model in vivo; type: functional
[18] = target: T3, Acyl-CoA:cholesterol acyltransferase (Oryctolagus cuniculus) (UniProt Q95214); settings: 25 mg/kg
T3 sequence (whole entry): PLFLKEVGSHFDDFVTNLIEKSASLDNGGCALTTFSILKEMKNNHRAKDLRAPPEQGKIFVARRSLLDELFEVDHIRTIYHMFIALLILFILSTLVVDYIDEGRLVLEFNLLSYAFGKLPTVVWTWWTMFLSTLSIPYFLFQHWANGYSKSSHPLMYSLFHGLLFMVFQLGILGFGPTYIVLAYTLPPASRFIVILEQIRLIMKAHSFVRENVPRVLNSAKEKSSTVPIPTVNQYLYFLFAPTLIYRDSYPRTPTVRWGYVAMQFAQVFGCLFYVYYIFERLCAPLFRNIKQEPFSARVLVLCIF

Oryctolagus cuniculus [19] = assay: Change in total cholesterol(TC) versus progression control (PC) with out drug intervention in chronic cholesterol-fed rabbit model at a dose of 25 mg/kg; type: functional; in short: as §4
[20] = target: T3, Acyl-CoA:cholesterol acyltransferase (Oryctolagus cuniculus); settings: at 25 mg/kg
Oryctolagus cuniculus [21] = assay: Change in total cholesterol(TC) versus (T0)- at which drug intervention begins at a dose of 5 mg/kg in chronic cholesterol-fed rabbit model; type: functional; in short: as §4
[22] = target: Sterol O-acyltransferase 1 (Mus musculus) (UniProt Q61263); assay: Percent change of compound against Acyl coenzyme A:cholesterol acyltransferase 1 in cell culture assay using murine IC-21 macrophages at 0.1(uM)
[23] = target: T2, Sterol O-acyltransferase 1; assay: Inhibitory concentration against Acyl coenzyme A:cholesterol acyltransferase 1 from rat liver; in short: as §1
Rattus norvegicus [24] = assay: % change in total cholesterol in Chronic Cholesterol-Fed rat model at dose 30 mg/kg; type: functional; in short: as §2
[25] = target: T4, Acyl-CoA:cholesterol acyltransferase (Oryctolagus cuniculus, UniProt Q95214); assay: Inhibitory concentration against Acyl coenzyme A:cholesterol acyltransferase 1 from rabbit intestine
T4 sequence (Q95214 whole entry): T3 sequence (whole entry)

[26] = test system: Acyl-CoA:cholesterol acyltransferase (Rattus norvegicus); assay: Ability to reduce cholesterol absorption, i.e. the appearance of lymph cholesteryl ester at a dose of 10 mg/kg

inhibition [1] [%]	pIC50 [2]	Compound	Change (Rattus norvegicus [4]) [%]	inhibition in vivo at 25 mg/kg (Oryctolagus cuniculus [5]) [%]	Change (Rattus norvegicus [6]) [%]	Change (Oryctolagus cuniculus [9]) [%]	Change (Oryctolagus cuniculus [10]) [%]	Change (Rattus norvegicus [13]) [%]	inhibition in vivo at 50 mg/kg (Oryctolagus cuniculus [14]) [%]	other results
49	7.51	CCCCCCCCCCCCn1nnc(C(C)C(=O)Nc2c(OC)cc(OC)cc2OC)n1 (stereo not given)								Change (Rattus norvegicus [3]): <55%
67	7.82	CCCCCCCCCCCCc1nnn(C(C(=O)Nc2c(C(C)C)cccc2C(C)C)c2ccccc2)n1 (stereo not given)	50	91	<77	<68	<55			Decrease (Rattus norvegicus [7]): 77%; Change (Oryctolagus cuniculus [8]): 18%; Change (Oryctolagus cuniculus [11]): <20%
54	7.27	C=CCCCCCCCCCn1nnc(C(C(=O)Nc2c(OC)cc(OC)cc2OC)c2ccccc2)n1 (stereo not given)	102		<56			<77	26	Change (Rattus norvegicus [12]): <72%
		CCCCCCCCCCC(C)(C)C(=O)Nc1c(OC)cc(OC)cc1OC [CL-976]								ED50 (Oryctolagus cuniculus [15]): 21.8 mg/kg; Change (Oryctolagus cuniculus [16]): <28%; ED50 (Rattus norvegicus [17]): 19 mg/kg; Change [18]: 19%; Change (Oryctolagus cuniculus [19]): <54%; inhibition [20]: 45%; Change (Oryctolagus cuniculus [21]): 96%
52	7.68	CCCCCCCCCCCCc1nnn(C(C(=O)Nc2c(OC)cc(OC)cc2OC)c2ccccc2)n1 (stereo not given)		0	<65	<68	<63			Decrease (Rattus norvegicus [7]): 65%; Change (Oryctolagus cuniculus [8]): <11%
40	7.64	CCCCCCCCCCCCn1nnc(C(C(=O)Nc2c(OC)cc(OC)cc2OC)c2ccccc2)n1 (stereo not given)	83	0	<63	<78	<71	<68	4	pIC50 [23]: 7.64; ED50 (Oryctolagus cuniculus [15]): 0.1 mg/kg; ED50 (Rattus norvegicus [17]): 6.4 mg/kg; Change (Rattus norvegicus [24]): <60%; pIC50 [25]: 8.10; Change (Oryctolagus cuniculus [11]): <38%; Reduction [26]: 79%
37	7.60	C=CCCCCCCCCCCn1nnc(C(C(=O)Nc2c(OC)cc(OC)cc2OC)c2ccccc2)n1 (stereo not given)	98		<63			<58	37	Change (Rattus norvegicus [12]): <52%

Compound	inhibition [1] [%]	pIC50 [2]	Change (Rattus norvegicus [4]) [%]	inhibition in vivo at 25 mg/kg (Oryctolagus cuniculus [5]) [%]	Change (Rattus norvegicus [6]) [%]	Change (Oryctolagus cuniculus [9]) [%]	Change (Oryctolagus cuniculus [10]) [%]	Change (Rattus norvegicus [13]) [%]	inhibition in vivo at 50 mg/kg (Oryctolagus cuniculus [14]) [%]	other results
CCCCCCCCCCCCn1nnc(C(=O)Nc2c(OC)cc(OC)cc2OC)n1		4.45								Change [22]: 21%
